How the values were obtained:
[1] = system: dUTPase (deoxyuridine 5′-triphosphate nucleotidohydrolase); assay: Enzyme selectivity screen, dUTPase; type: biochemical; settings: 20 μM
hOGG1 [2] = molecular target: T1, hOGG1 (Homo sapiens, UniProt O15527); assay: Michaelis–Menten kinetics of hOGG1 with OGR1 probe; type: biochemical
Outline: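 Recombinant hOGG1 (100 nM) was preincubated 15 min at 37 °C in NEBuffer 4 (pH 7.9) with BSA, without or with test compound (200 nM or 2 μM). OGR1 fluorogenic substrate was added at 0.8–10 μM and fluorescence read at 460 nm (excitation 355 nm). Initial rates over 10 min gave Michaelis–Menten curves and Lineweaver–Burk plots, yielding Km and Vmax; kcat = Vmax/[enzyme].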

[3] = molecular target: T2, SMUG1 (single-strand selective monofunctional uracil DNA glycosylase) (Homo sapiens, UniProt Q53HV7); assay: Enzyme selectivity screen, SMUG1; type: biochemical; settings: 20 μM
T2 sequence (Q53HV7 1-270): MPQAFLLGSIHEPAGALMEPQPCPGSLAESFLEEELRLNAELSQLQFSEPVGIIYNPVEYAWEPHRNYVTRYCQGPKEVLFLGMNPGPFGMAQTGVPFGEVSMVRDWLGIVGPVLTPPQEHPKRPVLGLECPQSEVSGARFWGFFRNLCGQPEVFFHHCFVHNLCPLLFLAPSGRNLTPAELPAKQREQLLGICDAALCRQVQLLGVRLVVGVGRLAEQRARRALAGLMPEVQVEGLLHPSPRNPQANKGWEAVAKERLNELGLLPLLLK

HeLa cells = assay: Toxicity via MTT assay, HeLa; type: cell-based, human
Outline: (§1)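 HEK293T cells (1.6×10^4/well, pre-grown 30 h) or HeLa cells (1.2×10^4/well, pre-grown 16 h) were cultured in DMEM with 10% FBS. They were exposed 24 h at 37 °C to test compound at 10 nM–100 μM, with 5% DMSO at 100 μM and 1% DMSO otherwise; medium-only and DMSO-matched controls were included. MTT was added at 0.5 mg/mL final, followed by 20 h solubilisation and absorbance reading at 550 and 650 nm.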

[4] = molecular target: T3, hABH3 (human AlkB Homolog 3) (Homo sapiens, UniProt Q96Q83); assay: Enzyme selectivity screen, hABH3; type: biochemical; settings: 20 μM
T3 sequence (Q96Q83 1-286): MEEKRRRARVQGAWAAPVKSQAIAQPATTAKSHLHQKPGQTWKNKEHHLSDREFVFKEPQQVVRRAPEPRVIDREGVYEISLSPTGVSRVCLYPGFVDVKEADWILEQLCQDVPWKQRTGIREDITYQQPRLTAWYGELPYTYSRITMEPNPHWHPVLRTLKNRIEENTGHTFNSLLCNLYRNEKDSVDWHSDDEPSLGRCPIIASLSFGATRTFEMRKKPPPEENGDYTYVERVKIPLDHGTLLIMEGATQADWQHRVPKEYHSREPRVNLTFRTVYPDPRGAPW

[5] = molecular target: OGG1 activity in MCF-7 cell lysates (Homo sapiens, UniProt O15527); assay: Inhibition of OGG1 activity in MCF-7 cell lysate; type: biochemical; settings: MCF-7 lysate, 0.5 μM, measured at 20 h
hOGG1 [6] = molecular target: T1, hOGG1; assay: OGG1 inhibitor assay with fluorogenic OGR1 probe; type: biochemical
[7] = molecular target: Recombinant His-tagged OGG1 (Homo sapiens, UniProt O15527); assay: Surface plasmon resonance; type: binding; settings: Biacore 8K, 1:3 dilution series, highest concentration 4 μM
HEK293T cells = assay: Toxicity via MTT assay, HEK293T; type: cell-based, human
Outline: as §1

Caco-2 (clone C2BBel) = assay: CACO-2 permeability assay; type: in vitro ADME; settings: for Papp avg: average; for Papp R1: replicate R1
[8] = molecular target: T4, hABH2 (human AlkB Homolog 2) (Homo sapiens, UniProt Q6NS38); assay: Enzyme selectivity screen, hABH2; type: biochemical; settings: 20 μM
T4 sequence (Q6NS38 1-261): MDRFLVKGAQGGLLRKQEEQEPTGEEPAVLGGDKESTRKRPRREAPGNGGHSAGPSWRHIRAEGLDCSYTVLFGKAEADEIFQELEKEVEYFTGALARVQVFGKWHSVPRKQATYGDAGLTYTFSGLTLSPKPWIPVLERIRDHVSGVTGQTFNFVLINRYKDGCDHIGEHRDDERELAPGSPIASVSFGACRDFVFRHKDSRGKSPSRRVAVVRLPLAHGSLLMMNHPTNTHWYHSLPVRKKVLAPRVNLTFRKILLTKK

[9] = molecular target: MTH1 (human MutT Homolog 1) (Homo sapiens, UniProt P36639); assay: Enzyme selectivity screen, MTH1; type: biochemical; settings: 20 μM
OGG1 in HeLa cells = OGG1 in HeLa cells (Homo sapiens, UniProt O15527); assay: Detection of 8-OG; type: cell-based; settings: 0.5 μM, 24 h, LC/MS-MS
Outline: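 HeLa cells were seeded at 2×10^6 per 10 cm dish in DMEM with 10% FBS and grown 12 h. They were then exposed 24 h at 37 °C to test compound at 5 or 0.5 μM, with compound-containing medium renewed every 6 h. Controls were untreated cells and H2O2 (0.5 mM) plus CrCl3 (0.3 mM). DNA (5 µg) was digested to nucleosides, and 8-oxodG was quantified by LC-MS/MS with 15N-labelled internal standards and normalised to dG.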

[10] = molecular target: OGG1 activity in HeLa cell lysates (Homo sapiens, UniProt O15527); assay: Inhibition of OGG1 activity in HeLa cell lysate; type: biochemical; settings: 0.5 μM, measured at 20 h
Outline: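 Cells were grown 48 h to confluence in DMEM with 10% FBS. Cytoplasmic fractions came from hypotonic swelling and needle lysis; nucleoplasmic fractions from 0.42 M NaCl extraction. The two were mixed 2:1. Each reaction held 100 ng/µL total protein, 2 µM pOGR1 fluorogenic probe, 10 mM MgCl2 and test compound at 0.5 μM, and ran […] at 37 °C. Fluorescence was read at 460 nm (excitation 355 nm).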

[11] = molecular target: NUDT16 (nucleoside diphosphate-linked moiety X-type motif 16) (Homo sapiens, UniProt Q96DE0); assay: Enzyme selectivity screen, NUDT16; type: biochemical; settings: 20 μM
Chain of NUDT16 (nucleoside diphosphate-linked moiety X-type motif 16) (Q96DE0 whole entry, species assumed): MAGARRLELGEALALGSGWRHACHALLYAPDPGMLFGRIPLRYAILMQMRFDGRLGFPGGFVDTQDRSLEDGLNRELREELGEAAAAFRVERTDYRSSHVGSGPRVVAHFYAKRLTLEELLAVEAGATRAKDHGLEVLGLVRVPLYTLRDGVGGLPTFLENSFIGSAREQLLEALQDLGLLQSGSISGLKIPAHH

T1 sequence (O15527 whole entry): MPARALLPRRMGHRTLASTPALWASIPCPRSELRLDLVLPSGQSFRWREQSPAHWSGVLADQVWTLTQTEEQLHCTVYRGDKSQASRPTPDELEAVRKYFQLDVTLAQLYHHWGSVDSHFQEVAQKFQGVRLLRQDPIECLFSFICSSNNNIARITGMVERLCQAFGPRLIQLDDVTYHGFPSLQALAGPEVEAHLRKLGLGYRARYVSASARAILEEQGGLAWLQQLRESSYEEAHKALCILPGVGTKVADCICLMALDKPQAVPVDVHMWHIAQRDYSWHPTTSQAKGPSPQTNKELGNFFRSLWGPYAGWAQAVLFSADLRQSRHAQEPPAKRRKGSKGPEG
Chain of Recombinant His-tagged OGG1 (O15527 whole entry): as above
Chain of OGG1 activity in MCF-7 cell lysates (O15527 whole entry): as above
Chain of OGG1 in HeLa cells (O15527 whole entry): as above
Chain of OGG1 activity in HeLa cell lysates (O15527 whole entry): as above

NC(=O)c1cccc(-c2ccc(S(=O)(=O)Nc3ccc4c(c3)N(C(=O)C3CC3)CCC4)cc2)c1 [Compound 41]
activity against dUTPase [1]: low or negligible | mode of inhibition (hOGG1 [2]; Lineweaver–Burk analysis, 200 nM and 2 μM): competitive inhibitor | kcat (hOGG1 [2]; with 200 nM 41): 0.040 s⁻¹ | kcat (hOGG1 [2]; with 2 μM 41): 0.057 s⁻¹ | activity against SMUG1 [3]: low or negligible | toxicity at 10 μM (HeLa cells; HeLa (one of two human cell lines), 10 μM): no toxicity | cytotoxicity (MTT) (HeLa cells; HeLa, 10 nM to 10 μM, 24 h): little or no cytotoxicity | apparent toxicity (MTT) (HeLa cells; HeLa, 100 μM, 24 h): 30–50% | activity against hABH3 [4]: low or negligible | inhibition of probe signal [5]: 95% | Enzyme activity, % of control at 2 μM (hOGG1 [6]; 2 μM compound, initial rate (first 12 min)): 4.8 % of control | IC50 (hOGG1 [6]; OGR1 assay, initial rates method): 59 nM | Enzyme activity, % of control at 200 μM (third column of Table 5) (hOGG1 [6]; head of Table 5 c4 prints 200 μM, initial rate (first 12 min)): 39 ±2.5 % of control | Kd (1:1 kinetic and steady-state models) [7]: consistent with IC50 of the biochemical assay | toxicity at 10 μM (HEK293T cells; HEK293T (one of two human cell lines), 10 μM): no toxicity | cytotoxicity (MTT) (HEK293T cells; HEK293T, 10 nM to 10 μM, 24 h): little or no cytotoxicity | apparent toxicity (MTT) (HEK293T cells; HEK293T, 100 μM, 24 h): 30–50% | recovery (Caco-2 (clone C2BBel); A-to-B): 65% | Papp avg (Caco-2 (clone C2BBel); A-to-B): 12.5 ×10⁻⁶ cm/s | Papp R1 (Caco-2 (clone C2BBel); A-to-B): 14.2 ×10⁻⁶ cm/s | recovery (Caco-2 (clone C2BBel); B-to-A): 79% | efflux ratio (Caco-2 (clone C2BBel); B-to-A / A-to-B): 6.2 | Papp avg (Caco-2 (clone C2BBel); B-to-A): 77.4 ×10⁻⁶ cm/s | Papp R1 (Caco-2 (clone C2BBel); B-to-A): 63.5 ×10⁻⁶ cm/s | activity against hABH2 [8]: low or negligible | activity against MTH1 [9]: low or negligible | increase of 8-oxodG levels in DNA relative to mock-treated controls (OGG1 in HeLa cells): 25% | inhibition of probe signal [10]: 64% | activity against NUDT16 [11]: low or negligible

From publication PMC5823510 (Journal of the American Chemical Society, 2018)
